Laboratory results as given in ChEMBL document CHEMBL1146618, “Discovery of 2-amino-heteroaryl-benzothiazole-6-anilides as potent p56(lck) inhibitors” (Bioorg Med Chem Lett, 2003).
pIC50, pKi: −log10 of the molar value.

Legend:
[1] = biological target: T1, Tyrosine-protein kinase Lck (Homo sapiens, UniProt P06239); assay: Inhibition of human p56 Lck tyrosine kinase
[2] = biological target: Proto-oncogene tyrosine-protein kinase Src (Homo sapiens, UniProt P12931); assay: Inhibition of Src protein tyrosine kinase
Method in brief: (§1)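 Continuous coupled assay (pyruvate kinase/lactate dehydrogenase with PEP and NADH), run under the same conditions as the GST-Lck assay. Inhibitor was added in DMSO and the reaction started with ATP. Fluorescence was followed and rates were fitted by nonlinear least squares to derive Ki.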

[3] = Inhibition of anti-CD3, anti-CD28 induced PBL T-cell proliferation; format: functional; conditions: Homo sapiens
[4] = biological target: T1, Tyrosine-protein kinase Lck; assay: Inhibition of p56 Lck tyrosine kinase
[5] = biological target: Tyrosine-protein kinase Fyn (Homo sapiens, UniProt P06241); assay: Inhibition of Fyn protein kinase; method in brief: as §1
Sequence of Tyrosine-protein kinase Fyn (P06241 whole entry): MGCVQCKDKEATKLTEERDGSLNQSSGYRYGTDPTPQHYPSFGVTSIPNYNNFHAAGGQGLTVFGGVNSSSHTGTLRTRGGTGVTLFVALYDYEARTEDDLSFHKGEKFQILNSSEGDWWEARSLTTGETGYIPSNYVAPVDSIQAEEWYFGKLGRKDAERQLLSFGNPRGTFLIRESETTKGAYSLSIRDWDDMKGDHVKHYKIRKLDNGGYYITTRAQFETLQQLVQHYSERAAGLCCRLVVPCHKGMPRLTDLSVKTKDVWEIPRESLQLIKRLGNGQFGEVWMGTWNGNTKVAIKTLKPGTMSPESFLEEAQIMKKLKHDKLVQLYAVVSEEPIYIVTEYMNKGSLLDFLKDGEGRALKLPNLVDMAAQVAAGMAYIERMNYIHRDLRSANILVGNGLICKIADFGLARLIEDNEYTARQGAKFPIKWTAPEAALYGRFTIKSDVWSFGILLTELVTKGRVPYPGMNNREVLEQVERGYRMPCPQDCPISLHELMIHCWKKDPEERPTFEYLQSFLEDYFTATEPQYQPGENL

T1 sequence (P06239 whole entry): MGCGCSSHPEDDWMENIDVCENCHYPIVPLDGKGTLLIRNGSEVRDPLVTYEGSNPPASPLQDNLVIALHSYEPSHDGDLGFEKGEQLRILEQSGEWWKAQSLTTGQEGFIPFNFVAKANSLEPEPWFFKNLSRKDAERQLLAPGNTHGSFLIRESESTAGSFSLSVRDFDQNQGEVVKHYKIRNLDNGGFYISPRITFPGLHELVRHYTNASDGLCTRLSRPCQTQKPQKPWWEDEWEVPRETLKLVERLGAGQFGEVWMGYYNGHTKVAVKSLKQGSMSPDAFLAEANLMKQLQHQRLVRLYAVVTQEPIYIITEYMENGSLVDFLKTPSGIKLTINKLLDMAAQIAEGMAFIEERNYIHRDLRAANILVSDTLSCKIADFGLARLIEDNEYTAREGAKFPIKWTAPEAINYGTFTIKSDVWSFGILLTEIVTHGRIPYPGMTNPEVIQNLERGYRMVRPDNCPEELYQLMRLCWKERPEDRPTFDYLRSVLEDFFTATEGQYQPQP
Sequence of Proto-oncogene tyrosine-protein kinase Src (P12931 2-536 limits assumed): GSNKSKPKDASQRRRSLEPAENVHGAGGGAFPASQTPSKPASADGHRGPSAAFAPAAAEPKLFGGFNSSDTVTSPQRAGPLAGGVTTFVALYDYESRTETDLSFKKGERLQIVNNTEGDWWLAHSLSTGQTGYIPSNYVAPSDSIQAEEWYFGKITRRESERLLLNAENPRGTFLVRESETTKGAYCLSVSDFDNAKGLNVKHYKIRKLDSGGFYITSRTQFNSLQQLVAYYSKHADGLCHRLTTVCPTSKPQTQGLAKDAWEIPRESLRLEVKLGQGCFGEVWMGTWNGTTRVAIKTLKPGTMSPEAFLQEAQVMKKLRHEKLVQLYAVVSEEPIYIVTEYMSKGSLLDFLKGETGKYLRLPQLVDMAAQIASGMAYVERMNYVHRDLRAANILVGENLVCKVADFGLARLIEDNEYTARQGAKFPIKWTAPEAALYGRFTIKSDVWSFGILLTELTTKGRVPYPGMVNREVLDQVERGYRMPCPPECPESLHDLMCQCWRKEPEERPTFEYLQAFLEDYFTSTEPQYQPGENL

With `Cc1cc(Nc2nc3ccc(C(=O)Nc4c(C)cccc4Cl)cc3s2)nc(CN2CCOCC2)n1` the pIC50 [1] was 8.00.

`Cc1cccc(Cl)c1NC(=O)c1ccc2nc(Nc3cc(N)ncn3)sc2c1` showed a pIC50 [1] of 8.10.

In the case of `Cc1cccc(Cl)c1NC(=O)c1ccc2nc(Nc3ccnc(NCCO)n3)sc2c1`, the pIC50 [1] was 8.52.

In the case of `CNc1nccc(Nc2nc3ccc(C(=O)Nc4c(C)cccc4Cl)cc3s2)n1`, the pIC50 [1] was 7.70.

`Cc1cccc(Cl)c1NC(=O)c1ccc2nc(Nc3cccc(CN4CCOCC4)n3)sc2c1` showed a pIC50 [1] of 7.89.

In the case of `Cc1cccc(Cl)c1NC(=O)c1ccc2nc(Nc3ccncn3)sc2c1`, the pIC50 [1] was 7.57.

Molecule `Cc1cccc(Cl)c1NC(=O)c1ccc2nc(Nc3cnccn3)sc2c1` has a pIC50 [1] of 7.82.

For `Cc1cc(C)c(NC(=O)c2ccc3nc(Nc4cnc[nH]4)sc3c2)c(C)c1`, the pIC50 [1] was < 5.51.

For `Cc1cccc(Cl)c1NC(=O)c1ccc2nc(Nc3ccnc(Cl)n3)sc2c1`, the pIC50 [1] was 7.51.

Molecule `Cc1cc(Nc2nc3ccc(C(=O)Nc4c(C)cccc4Cl)cc3s2)nc(NCC(C)(C)O)n1` has a pIC50 [1] of 8.22.

In the case of `Cc1cc(C)c(NC(=O)c2ccc3nc(Nc4cnccn4)sc3c2)c(C)c1`, the pIC50 [1] was 6.63.

With `Cc1cccc(Cl)c1NC(=O)c1ccc2nc(Nc3cc(NCCO)ncn3)sc2c1` the pIC50 [1] was 8.10.

With `Cc1cc(C)c(NC(=O)c2ccc3nc(Nc4cccnc4)sc3c2)c(C)c1` the pIC50 [1] was < 5.51.

`Cc1cccc(Cl)c1NC(=O)c1ccc2nc(Nc3cc(CN4CCOCC4)ccn3)sc2c1` showed a pIC50 [1] of 9.00.

With `Cc1ccc(Nc2nc3ccc(C(=O)Nc4c(C)cccc4Cl)cc3s2)nc1` the pIC50 [1] was 7.46.

Work on `Cc1cccc(Cl)c1NC(=O)c1ccc2nc(Nc3cccc(NCCO)n3)sc2c1` yielded a pKi [2] of 7.89, a pIC50 [3] of 6.32 and a pIC50 [1] of 9.30. For the same molecule, the pKi [4] was 9.05 and the pKi [5] was 8.62.

For `Cc1cc(C)c(NC(=O)c2ccc3nc(Nc4nc[nH]n4)sc3c2)c(C)c1`, the pIC50 [1] was < 5.51.

`Cc1cccc(Cl)c1NC(=O)c1ccc2nc(Nc3cccc(CN(C)C)n3)sc2c1` showed a pIC50 [1] of 8.00.

`Cc1nc(CN2CCOCC2)cc(Nc2nc3ccc(C(=O)Nc4c(C)cccc4Cl)cc3s2)n1` gave a pIC50 [1] of 8.22.

With `Cc1cccc(Cl)c1NC(=O)c1ccc2nc(Nc3cc(Cl)ncn3)sc2c1` the pIC50 [1] was 7.70.

For `Cc1cccc(Cl)c1NC(=O)c1ccc2nc(Nc3cc(CN(C)C)ccn3)sc2c1`, the pIC50 [1] was 8.05.

With `Cc1cccc(Cl)c1NC(=O)c1ccc2nc(Nc3ccn[nH]3)sc2c1` the pIC50 [1] was 5.80.

With `Cc1cc(C)c(NC(=O)c2ccc3nc(Nc4ccccn4)sc3c2)c(C)c1` the pIC50 [1] was 6.86.

In the case of `Cc1cccc(Cl)c1NC(=O)c1ccc2nc(Nc3ccccc3)sc2c1`, the pIC50 [1] was 6.49.

In the case of `CC(=O)NCCNc1cc(Nc2nc3ccc(C(=O)Nc4c(C)cccc4Cl)cc3s2)ncn1`, the pIC50 [1] was 8.22.

Molecule `Cc1ccnc(Nc2nc3ccc(C(=O)Nc4c(C)cccc4Cl)cc3s2)c1` has a pIC50 [1] of 7.70.

In the case of `Cc1cccc(Cl)c1NC(=O)c1ccc2nc(Nc3ncc[nH]3)sc2c1`, the pIC50 [1] was < 5.51.

`CCc1ccnc(Nc2nc3ccc(C(=O)Nc4c(C)cccc4Cl)cc3s2)c1` showed a pIC50 [1] of 8.30.

Molecule `Cc1cc(C)c(NC(=O)c2ccc3nc(Nc4cccc(C)n4)sc3c2)c(C)c1` has a pIC50 [1] of 6.74.

Work on `Cc1cccc(Cl)c1NC(=O)c1ccc2nc(NC(=O)NC(C)(C)C)sc2c1` yielded a pKi [2] of 6.48, a pIC50 [3] of 5.96 and a pKi [4] of 8.26. The pKi [5] was 7.00.

`Cc1cccc(Cl)c1NC(=O)c1ccc2nc(Nc3cccc(NCC(C)(C)N)n3)sc2c1` gave a pIC50 [1] of 8.22.

In the case of `Cc1cc(C)c(NC(=O)c2ccc3nc(NCC4CC4)sc3c2)c(C)c1`, the pIC50 [1] was < 5.51.

Molecule `CCc1cc(Nc2nc3ccc(C(=O)Nc4c(C)cc(C)cc4C)cc3s2)ncn1` has a pIC50 [1] of 7.11.

With `Cc1cccc(Cl)c1NC(=O)c1ccc2nc(Nc3ccccn3)sc2c1` the pIC50 [1] was 7.08.

With `CNN1CCN(Cc2ccnc(Nc3nc4ccc(C(=O)Nc5c(C)cccc5Cl)cc4s3)c2)CC1` the pIC50 [1] was 9.00.

`CNc1cc(Nc2nc3ccc(C(=O)Nc4c(C)cccc4Cl)cc3s2)ncn1` showed a pKi [2] of 7.77, a pIC50 [3] of 6.16 and a pIC50 [1] of 8.70. For the same molecule, the pKi [4] was 8.18 and the pKi [5] was 8.06.

In the case of `Cc1cc(C)c(NC(=O)c2ccc3nc(Nc4cc(C)nc(C)n4)sc3c2)c(C)c1`, the pIC50 [1] was 7.28.

With `Cc1cc(C)c(NC(=O)c2ccc3nc(Nc4ncccc4C)sc3c2)c(C)c1` the pIC50 [1] was < 5.51.

For `Cc1cc(C)c(NC(=O)c2ccc3nc(Nc4ccccc4)sc3c2)c(C)c1`, the pIC50 [1] was 5.76.

For `Cc1cc(C)c(NC(=O)c2ccc3nc(Nc4ccncc4)sc3c2)c(C)c1`, the pIC50 [1] was < 5.51.

`Cc1cc(Nc2nc3ccc(C(=O)Nc4c(C)cccc4Cl)cc3s2)ncn1` gave a pIC50 [1] of 7.68.

With `Cc1cc(C)c(NC(=O)c2ccc3nc(Nc4nccnn4)sc3c2)c(C)c1` the pIC50 [1] was 5.72.

For `CC(=O)NCCNc1cccc(Nc2nc3ccc(C(=O)Nc4c(C)cccc4Cl)cc3s2)n1`, the pIC50 [1] was 8.70.

In the case of `CNCc1cc(Nc2nc3ccc(C(=O)Nc4c(C)cccc4Cl)cc3s2)nc(C)n1`, the pIC50 [1] was 8.15.

`Cc1cc(Nc2nc3ccc(C(=O)Nc4c(C)cccc4Cl)cc3s2)nc(C)n1` showed a pIC50 [1] of 7.70.

Work on `Cc1cccc(Nc2nc3ccc(C(=O)Nc4c(C)cccc4Cl)cc3s2)n1` yielded a pIC50 [1] of 8.05.

For `Cc1cc(C)c(NC(=O)c2ccc3nc(Nc4ncccn4)sc3c2)c(C)c1`, the pIC50 [1] was < 5.51.

In the case of `CCc1cc(Nc2nc3ccc(C(=O)Nc4c(C)cccc4Cl)cc3s2)ncn1`, the pIC50 [1] was 8.30.

Molecule `Cc1ccnc(Nc2nc3ccc(C(=O)Nc4c(C)cc(C)cc4C)cc3s2)c1` has a pIC50 [1] of 7.49.

For `Cc1cccc(Cl)c1NC(=O)c1ccc2nc(NN3C=CC=CN3)sc2c1`, the pIC50 [1] was 7.39.

For `Cc1cc(C)c(NC(=O)c2ccc3nc(Nc4ccncn4)sc3c2)c(C)c1`, the pIC50 [1] was 6.39.

In the case of `Cc1cnc(Nc2nc3ccc(C(=O)Nc4c(C)cc(C)cc4C)cc3s2)c(C)c1`, the pIC50 [1] was 7.77.

In the case of `Cc1ccc(Nc2nc3ccc(C(=O)Nc4c(C)cc(C)cc4C)cc3s2)nc1`, the pIC50 [1] was 7.14.

`Cc1cccc(Cl)c1NC(=O)c1ccc2nc(Nc3cc(N)ccn3)sc2c1` showed a pIC50 [1] of 6.39.

Work on `COc1cc(Nc2nc3ccc(C(=O)Nc4c(C)cccc4Cl)cc3s2)ncn1` yielded a pIC50 [1] of 7.89.

In the case of `Cc1cc(C)c(NC(=O)c2ccc3nc(Nc4ncc[nH]4)sc3c2)c(C)c1`, the pIC50 [1] was < 5.51.

`Cc1cc(Nc2nc3ccc(C(=O)Nc4c(C)cccc4Cl)cc3s2)nc(NCC2CCCO2)n1` (stereo not given) showed a pKi [2] of 8.49, a pIC50 [3] of 6.58 and a pIC50 [1] of 9.00. The pKi [4] was 9.27 and the pKi [5] was 8.96.

In the case of `Cc1cc(C)c(NC(=O)c2ccc3nc(Nc4nccs4)sc3c2)c(C)c1`, the pIC50 [1] was < 5.51.

With `Cc1cccc(Cl)c1NC(=O)c1ccc2nc(Nc3cccc(N)n3)sc2c1` the pIC50 [1] was 8.70.

Molecule `Cc1cc(Nc2nc3ccc(C(=O)Nc4c(C)cccc4Cl)cc3s2)nc(NCCO)n1` has a pKi [2] of 8.00, a pIC50 [3] of 6.48 and a pIC50 [1] of 8.70. The pIC50 [4] was 8.96 and the pKi [5] was 8.40.

For `Cc1cc(C)nc(Nc2nc3ccc(C(=O)Nc4c(C)cccc4Cl)cc3s2)c1`, the pIC50 [1] was 8.10.
